Lipid droplet: modulators of hepatic lipid droplet formation; AID 1656; actives 0.4% (n = 240,000); inhibition, % at 6.5 µM; AML12 mouse hepatocytes, oleate lipid droplets, BODIPY imaging;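 active means lipid droplet intensity inhibited by at least 50%, with more than 500 cells counted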
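Assay system: AML12 hepatocytes (mouse); Probe or stimulus: oleic acid at 100 µM to induce lipid droplet formation; Dosing: compound at 6.5 µM only; Schedule: compound with oleate, overnight; Detection: fluorescence imaging, 20x objective, two fields per well; Measure: % inhibition of lipid droplet signal.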
MEKK3 PB1 HTS: modulators (inhibitors or enhancers) of MEK5 binding to human MEKK3 PB1 domain. Q99759. bead-based flow cytometry, Alexa488-MEK5 binding to MEKK3; actives lie on both sides; 0 = blocked by unlabeled MEK5, 100 = vehicle. binding response (% of control), % at 10 µM. actives 1.4% (n = 290,000). AID 1529;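 active means binding response more than 3 SD above or below the average of its plate-row segment, actives on both sides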;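 further: Alexa488 bead fluorescence after subtracting the streptavidin-only scavenger bead signal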
Target sequence (Q99759 whole entry, looked up, the tested form may be a part): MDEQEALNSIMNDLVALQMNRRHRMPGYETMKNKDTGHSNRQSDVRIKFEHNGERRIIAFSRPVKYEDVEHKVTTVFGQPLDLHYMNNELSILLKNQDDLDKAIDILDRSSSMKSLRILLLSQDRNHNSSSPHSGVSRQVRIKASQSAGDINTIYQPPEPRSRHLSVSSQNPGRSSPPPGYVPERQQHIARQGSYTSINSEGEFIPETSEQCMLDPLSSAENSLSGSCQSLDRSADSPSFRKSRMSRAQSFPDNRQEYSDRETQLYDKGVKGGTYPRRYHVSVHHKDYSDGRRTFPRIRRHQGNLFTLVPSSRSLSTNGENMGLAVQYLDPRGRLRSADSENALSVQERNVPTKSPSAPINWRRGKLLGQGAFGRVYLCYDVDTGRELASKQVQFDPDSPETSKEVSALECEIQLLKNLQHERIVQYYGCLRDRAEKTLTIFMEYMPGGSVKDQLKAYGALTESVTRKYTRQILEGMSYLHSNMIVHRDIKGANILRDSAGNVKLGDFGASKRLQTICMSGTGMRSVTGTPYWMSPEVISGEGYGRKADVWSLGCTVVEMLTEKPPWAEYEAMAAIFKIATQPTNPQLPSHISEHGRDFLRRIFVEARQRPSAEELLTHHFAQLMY
MEKK2 mut-MEK5: signal of MEK5 binding to mutant human MEKK2 PB1 domain | actives 0.35% (n = 290,000) | bead flow cytometry, Alexa488-MEK5 binding to MEKK2 mutant | percent response, % at 10 µM; in the data active means percent response above about 24%, passing the limit was not always enough
MEKK2 WT-MEK5: raises or lowers MEK5 binding to wildtype human MEKK2 PB1 domain; Q9Y2U5; bead flow cytometry, Alexa488-MEK5 binding to MEKK2 WT; actives lie on both sides; binding response (% of control), % at 10 µM; actives 1.1% (n = 290,000); AID 1531; in the data active means binding response below about 67% or above about 130%
MEKK2wt confirm: raises or lowers MEK5 binding to wildtype human MEKK2, retest | bead flow cytometry, Alexa488-MEK5 binding to MEKK2 WT; actives lie on both sides | binding response (% of control), % at 10 µM | shares compounds with MEKK3 PB1 HTS | AID 1892 | actives 2.4% (n = 5,900); in the data active means binding response below about 16% or above about 210%; inactive means in between
MEKK2mut confirm: signal of MEK5 binding to mutant human MEKK2, retest | shares compounds with MEKK3 PB1 HTS | bead flow cytometry, Alexa488-MEK5 binding to MEKK2 mutant | percent response, % at 10 µM | actives 2% (n = 5,900) | AID 1893; in the data active means percent response mostly above about 71%, no sharp cut-off; inactive means mostly below about 38%;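 further: higher means compound restores mutant binding toward wildtype level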
MEKK3-MEK5 inh: MEKK3-MEK5 PB1 inhibition, single concentration confirmation; binding response (% of control), % at 10 µM; actives 1.8% (n = 5,900); AID 1894; shares compounds with MEKK3 PB1 HTS; bead flow cytometry, Alexa488-MEK5 binding to MEKK3; stronger effect = lower value;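 active means binding response below 72% of control, or above a set upper limit, though filed actives all read lower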;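 further: 100% = DMSO only wells and 0% = binding blocked by excess unlabeled MEK5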
An asterisk follows results filed as active; nt = no result shown; [ ] = dose if it differs, or a comment. This is a sample that favours compounds with a hit; in the whole collection about 2.6% have one here.

SMILES | Lipid droplet | MEKK3 PB1 HTS | MEKK2 mut-MEK5 | MEKK2 WT-MEK5 | MEKK2wt confirm | MEKK2mut confirm | MEKK3-MEK5 inh
COc1ccc(N2CCN(Cc3cc(OC)c(O)c([N+](=O)[O-])c3)CC2)cc1 | 7 | 105 | 4 | 111 | nt | nt | nt
COc1ccc(C(=O)CCS(=O)(=O)c2ccc(C)cc2)cc1OC | -13 | 100 | 9 | 107 | nt | nt | nt
O=[N+]([O-])c1ccc2nc(-c3ccncc3)[nH]c2c1 | 1 | 96 | 2 | 97 | nt | nt | nt
COc1cccc(CNC(=O)c2cc(S(=O)(=O)N3CCCC3)cn2C)c1 | -20 | 98 | 1 | 99 | nt | nt | nt
Cc1ccc(-c2n[nH]c(=S)n2/N=C/c2ccc(C)o2)cc1 | -3 | 151* | 1 | 111 | 105 | 1 | 105
Cc1nn(CC(=O)Nc2ccc(Br)cc2F)c(=O)c2cccn12 | 5 | 100 | 1 | 98 | nt | nt | nt
O=C(Nc1ccc(OC(F)F)c(Cl)c1)c1cccc(OC(F)F)c1 | 9 | 106 | 27 | 151* | 113 | 6 | 107
O=C(NCc1ccccc1)C(=O)NCC1OCCN1C(=O)c1ccc(Cl)cc1 (stereo not drawn) | -17 | 100 | -2 | 98 | nt | nt | nt
Cc1ccc2nc(N(CCCN(C)C)C(=O)c3cc(-c4cccs4)nc4ccccc34)sc2c1 | -5 | 116 | 73* | 228* | 205 | 63 | 109
Cc1cc(N2CCN(C)CC2)ccc1NC(=O)c1cccc(S(=O)(=O)N2CCc3ccccc3C2)c1 | 6 | 105 | 5 | 195* | 126 | 8 | 98
Cc1ccc(SCCc2cc[n+](CC(=O)c3ccccc3)cc2)cc1 | 12 | 101 | -3 | 143* | 153 | 36 | 96
Cc1ccc(C(C)C)c(OCC(=O)N/N=C/c2ccc(S(=O)(=O)O)o2)c1 | -5 | 130* | 25 | 119 | 95 | -6 | 100
CC1(C)Cc2ccccc2-c2nc(NCCCO)n(-c3ccccc3)c(=O)c21 | nt | 91 | -8 | 92 | nt | nt | nt
O=C(CSC(=S)N1CCOCC1)Nc1ncc2c(n1)CC(c1ccco1)CC2=O (stereo not drawn) | 5 | 113 | 14 | 113 | nt | nt | nt
C=CCN=C(C)C1=C(O)C(C)OC1=O (stereo not drawn) | 38 | 134* | 1 | 103 | 103 | 3 | 105
Nc1ccc(Cl)c(S(=O)(=O)Nc2ccc(Cl)cc2)c1 | -5 | 87 | -14 | 90 | nt | nt | nt
CC(=O)N1C(=O)CC(C)N(C(C)=O)c2ccc([N+](=O)[O-])cc21 (stereo not drawn) | 2 | 100 | 11 | 109 | nt | nt | nt
O=C(CSc1nnc(-c2ccco2)o1)N1CCN(c2ccccc2)CC1 | -2 | 136* | 5 | 122 | 106 | 2 | 106
O=C1CC(c2cccc(Cl)c2)c2cc3c(cc2N1)CCC3 (stereo not drawn) | nt | 2.0*[inhibitor] | -27 | -2.0*[inhibitor] | 88 | -6 | 95
CN1CCN(C2=Cc3ccccc3Sc3cc(F)ccc32)CC1 | -4 | 97 | 11 | 136* | 149 | 37 | 113
CC(C)N(C(=O)CSc1nnc(Cc2ccc3c(c2)OCO3)n1C)C(C)C | -10 | 102 | -11 | 96 | nt | nt | nt
Cc1nnc(SCC(=O)NNC(=O)C(C)C)[nH]c1=O | -1 | 134* | 4 | 106 | 107 | -2 | 104
COc1ccc(C2C(C#N)=C(N)Oc3cc(O)ccc32)cc1OC (stereo not drawn) | nt | 106 | 12 | 109 | nt | nt | nt
Cc1ccccc1C(=O)Nc1nc2c(C)csc2c(=O)s1 | 8 | 128* | 25 | 107 | 94 | -10 | 97
CNC[C@@H](Cc1ccccc1)NC[C@@H](CC1CCCCC1)NCCCc1ccccc1 | -4 | 115 | 44* | 244* | 163 | 37 | 99
SMILES | Lipid droplet | MEKK3 PB1 HTS | MEKK2 mut-MEK5 | MEKK2 WT-MEK5 | MEKK2wt confirm | MEKK2mut confirm | MEKK3-MEK5 inh
CCOc1ccccc1CN1CCN(Cc2c[nH]c3ccccc23)CC1CCO (stereo not drawn) | -2 | 113 | 20 | 134* | 126 | 19 | 108
N#C/C(=C\c1cn(Cc2ccccc2)c2ccccc12)C(=O)NCc1ccco1 | -19 | 101 | -2 | 100 | nt | nt | nt
Cc1ccc(NC(=O)COC(=O)CC2CCCC2)cc1Cl | -8 | 70*[inhibitor] | -3 | 82 | 100 | 0 | 97
COc1ccc(N(C(=O)c2snc(C(N)=O)c2N)C(CC(C)C)C(=O)NCC2CCCO2)cc1 (stereo not drawn) | 14 | 107 | 4 | 100 | nt | nt | nt
COc1ccc(Cl)cc1NC(=S)N1CCCC1 | -7 | 96 | -1 | 100 | nt | nt | nt
CC1CCN(CCCNC(=O)c2ccc(N3CCCC3=O)cc2)CC1 | 18 | 97 | 2 | 101 | nt | nt | nt
COc1cc2nc(Nc3ccc(C)c(C)c3)nc(N)c2cc1OC | -3 | 112 | 28* | 159* | 159 | 39 | 104
CN(Cc1ccccc1)c1ncc(C=O)s1 | -11 | 103 | 14 | 104 | nt | nt | nt
Cc1ccc(C(C(=O)NC2CCCC2)N(C(=O)c2csnn2)C2CCCC2)o1 (stereo not drawn) | nt | 101 | 0 | 98 | nt | nt | nt
COc1ccc(Cn2c(-c3ccco3)nc3c(c(=O)c4ccccc4n3C)c2=O)cc1 | -2 | 136* | 28 | 108 | 101 | 6 | 106
O=C(O)COc1cccc(NC(=O)c2ccccc2)c1 | nt | 105 | 4 | 106 | nt | nt | nt
O=[N+]([O-])c1cccc(-c2nc3ccc([N+](=O)[O-])cc3[nH]2)c1 | 6 | 128* | 1 | 113 | 104 | 4 | 95
N=C(N)SCc1cn(-c2ccccc2)nc1-c1ccc(Br)cc1 | -1 | 115 | 107* | 256* | 265* | 105* | 113
COc1ccc(OC)c(NC(=O)c2cc(-c3cc(Cl)ccc3O)n[nH]2)c1 | nt | 145* | 8 | 130 | 93 | -3 | 98
COc1ccc(NC(=O)c2nc[nH]c2C(=O)NCC(=O)OC(C)(C)C)cc1 | -21 | 50*[inhibitor] | 4 | 54 | 104 | 2 | 101
O=C(NN=C1CCCCCC1)c1ccc(Cl)s1 | 6 | 98 | -5 | 96 | nt | nt | nt
Cc1ccc(CC2S/C(=C(/C#N)C(=O)NCc3ccco3)N(c3ccccc3)C2=O)cc1 (stereo not drawn) | nt | 91 | -9 | 89 | nt | nt | nt
CC(Nc1ccccc1)c1ccncc1 (stereo not drawn) | 2 | 133* | 6 | 124 | 102 | -26 | 98
Cc1ccc(C)c(NC(=O)C2CCN(C(=O)c3cccs3)CC2)c1 | 9 | 102 | -2 | 101 | nt | nt | nt
Cc1cccnc1NC(=O)c1ccccc1-c1ccccc1C(=O)Nc1ncccc1C | -29 | 100 | 0 | 100 | nt | nt | nt
Clc1ccc(OCCOCCN2CCc3ccccc3C2)c(Cl)c1 | -25 | 104 | 26 | 123 | nt | nt | nt
O=C(NCCc1ccccc1)/C(=C\c1ccccc1)NC(=O)c1ccco1 | 2 | 97 | 1 | 98 | nt | nt | nt

Bioassay records deposited in PubChem by several laboratories.
